Peptide text beside a SMILES is read from it.

For the first experiment, the system named is Micrococcus luteus. The experiment in a line: Inhibition of [125I]ristocetin binding to micrococcus luteus cells. The experiment is classed as functional, organism-based. The gist of the method:
(§1)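 Lyophilized M. luteus cells were boiled in 1% sodium lauryl sulfate, washed with water, and stored at 4 °C. Ristocetin was iodinated with 125I/I2 and purified on CM-cellulose. Duplicate tubes held 50 μg cells, 1 μg labeled antibiotic and varied N-acetyl peptide in sodium citrate buffer, pH 5.1, in 0.2 mL at room temperature. Tubes were centrifuged at 10000g for 10 min and supernatant γ-counted. Ki came from Cheng-Prusoff using the Scatchard Kd.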
The compound `CC(=O)N[C@H](C)C(=O)O` showed a Ki of 3200 µM. Regarding `CC(=O)N[C@H](C)C(=O)NCC(=O)O`, the affinity, expressed as Ki, was 3100 µM. On the same count and under the same terms, with `CC(=O)N[C@H](C)C(=O)N[C@H](Cc1ccccc1)C(=O)O` the figure was 8.7 µM; with `CC(=O)N[C@H](CC(C)C)C(=O)NCC(=O)O`, 11000 µM; with `CC(=O)N[C@H](C)C(=O)N[C@H](C)C(=O)O`, 73 µM. On the same count and under the same terms, under `CC(=O)N[C@H](C)C(=O)N[C@H](C)C(=O)N[C@H](C)C(=O)O` stands 42 µM.

Regarding `CC(=O)N[C@H](Cc1ccccc1)C(=O)O`, the affinity corresponds to a Ki of 100 µM. `CC(=O)NCC(=O)N[C@H](Cc1ccccc1)C(=O)O` returned a Ki of 9.8 µM.

`CSCC[C@@H](NC(C)=O)C(=O)O`: the Ki was 2400 µM. The compound `CC(=O)N[C@H](Cc1c[nH]c2ccccc12)C(=O)O` had a Ki of 160 µM. `CC(=O)NCC(=O)N[C@@H](CC(C)C)C(=O)O` yielded an inhibition constant Ki of 590 µM. On the same count and under the same terms, under `CC(=O)N[C@H](CC(C)C)C(=O)N[C@H](CC(C)C)C(=O)O` stands 4500 µM; under `CC(=O)N[C@@H](Cc1ccccc1)C(=O)NCC(=O)NCC(=O)O` (Ac-Phe-Gly-Gly-OH), 1600 µM; under `CC(=O)N1CCC[C@H]1C(=O)NCC(=O)NCC(=O)O` (Ac-Pro-Gly-Gly-OH), 1600 µM. Still for that read-out and setting: under `CC(=O)N[C@@H](Cc1c[nH]c2ccccc12)C(=O)NCC(=O)NCC(=O)O` (Ac-Trp-Gly-Gly-OH) stands 1200 µM. Still for that read-out and setting: under `CC(=O)NCC(=O)O` [ACETURIC ACID] stands 29000 µM.

In the next experiment the test system is Micrococcus luteus. The experiment in a line: Inhibition of [125I]ristocetin binding to micrococcus luteus cell wall (UDP-N-acetylmuramylpentapeptide). Format: functional, organism-based. The gist of the method:
as §1
Regarding `CC(=O)N[C@H](CC(N)=O)C(=O)O`, the affinity, expressed as Ki, was 9000 µM. On the same count and under the same terms, with `CC(=O)NCC(=O)N[C@@H](C(=O)O)C(C)C` the figure was 340 µM.

In turn, `CC(=O)NCC(=O)N[C@H](CC(N)=O)C(=O)O` showed a Ki of 720 µM. Same read-out and setting: under `CC(=O)NCC(=O)N[C@H](CO)C(=O)O` stands 540 µM.

As to `CC(=O)N[C@@H](C(=O)O)C(C)C`, affinity was put at a Ki of 3100 µM. Still for that read-out and setting: with `CC[C@@H](C)[C@@H](NC(C)=O)C(=O)O` the figure was 2800 µM; with `CC(=O)NCC(=O)N[C@H](C)C(=O)O`, 130 µM.

Compound `CC(=O)NCC(=O)NCC(=O)O` registered an inhibitory constant (Ki) of 4600 µM. The same measure, in the same setting: with `CC(=O)N[C@H](CC(C)C)C(=O)NCC(=O)NCC(=O)O` the figure was 1900 µM; with `CC(=O)N[C@H](CC(C)C)C(=O)O`, 2800 µM; with `CC(=O)NC(C(=O)O)c1ccc(O)cc1` (centres undefined), 4200 µM. `C[C@@H](NC(=O)OCc1ccccc1)C(=O)O` registered an inhibition constant (Ki) of 5100 µM. `CC(=O)N[C@@H](CC(C)C)C(=O)NCC(=O)NCC(=O)O` displayed an inhibition constant Ki of 2000 µM. Take `CC(=O)NCC(=O)N[C@@H](C(=O)O)[C@H](C)O`: the inhibitory constant (Ki) was 4700 µM. Still for that read-out and setting: with `CC(=O)N[C@@H](CCCCN)C(=O)N[C@H](C)C(=O)N[C@H](C)C(=O)O` the figure was 16 µM; with `CC(=O)NCC(=O)N[C@H](CC(=O)O)C(=O)O`, 1400 µM. Still for that read-out and setting: with `CC(=O)NCC(=O)NCC(=O)NCC(=O)O` (Ac-Gly-Gly-Gly-OH) the figure was 7100 µM. Still for that read-out and setting: under `CC(=O)N[C@@H](Cc1ccc(O)cc1)C(=O)NCC(=O)NCC(=O)O` (Ac-Tyr-Gly-Gly-OH) stands 1300 µM.

The record behind these values is ChEMBL document CHEMBL1124626, “Inhibition of 125I-labeled ristocetin binding to Micrococcus luteus cells by the peptides related to bacterial cell wall mucopeptide precursors: quantitative structure-activity relationships” (J Med Chem, 1989).
